{"data": "Assay results of several laboratories", "COQ8A": "Atypical kinase COQ8A, mitochondrial (COQ8A, Homo sapiens, UniProt Q8NI60)", "PIK3CD": "Phosphatidylinositol 4,5-bisphosphate 3-kinase catalytic subunit delta isoform (PIK3CD, Homo sapiens, UniProt O00329)", "NTSR1": "Neurotensin receptor type 1 (NTSR1, Homo sapiens, UniProt P30989)", "NR3C2": "Mineralocorticoid receptor (NR3C2, Homo sapiens, UniProt P08235)"}
{"Compound": "CC(C)(C)OC(=O)N1CCN(Cc2ccn(Cc3ccc(Cl)cc3)c(=O)c2O)CC1", "target": "Lysine-specific demethylase 6A (Homo sapiens, UniProt O15550)", "assay": "enzyme activity, inhibitor, AlphaScreen", "quantity": "IC50", "result": "5.43 µM"}
{"Compound": "Cc1ccc(Nc2nc3nonc3nc2Nc2cccc(C(F)(F)F)c2)cc1Cl", "target": "COQ8A", "assay": "ligand displacement, TR-FRET", "quantity": "IC50", "result": "0.97 µM"}
{"Compound": "Cc1nc(Nc2ccc3c(c2)/C(=C/c2ccccc2C)C(=O)N3)c2ccccc2n1", "target": "PIK3CD", "assay": "enzyme activity, inhibitor, ADP detection", "quantity": "IC50", "result": "0.126 µM"}
{"Compound": "COc1ccc2c(c1)CCc1c-2n[nH]c1C(=O)N1CCc2nc3cc(-c4ccccc4)[nH]n3c(=O)c2C1", "target": "COQ8A", "assay": "ligand displacement, TR-FRET", "quantity": "IC50", "result": "2.73 µM"}
{"Compound": "Cc1nc(N(C)c2ccc3c(c2)/C(=C/c2ccccc2Cl)C(=O)N3C)c2ccccc2n1", "target": "PIK3CD", "assay": "enzyme activity, inhibitor, ADP detection", "quantity": "IC50", "result": "> 1 µM"}
{"Compound": "COc1cc(/C=C/C(=O)CC(=O)/C=C/c2ccc(O)c(OC)c2)ccc1O", "target": "Sarcoplasmic/endoplasmic reticulum calcium ATPase 1 (ATP2A1, Oryctolagus cuniculus, UniProt P04191)", "assay": "binding, fluorescence", "setting": "pH 7.2", "quantity": "Kd", "result": "6.8 µM"}
{"Compound": "COc1ccccc1C1CCN(c2nc(C3CC3)nc3ccc(N4CCC(N(C)C)C4)cc23)CC1 (stereo not shown)", "target": "NTSR1", "assay": "β-arrestin recruitment, agonist", "quantity": "EC50", "result": "~65700 µM"}
{"Compound": "CCc1ccc(NC(=O)CSc2nc(-c3ccc(C)cc3)nc3c2Cc2c(CO)cnc(C)c2O3)cc1", "target": "COQ8A", "assay": "ligand displacement, TR-FRET", "quantity": "IC50", "result": "8.63 µM"}
{"Compound": "Cc1nc(Nc2ccc3c(c2)/C(=C/c2ccccc2)C(=O)N3Cc2ccccc2)c2ccccc2n1", "target": "PIK3CD", "assay": "enzyme activity, inhibitor, ADP detection", "quantity": "IC50", "result": "0.225 µM"}
{"Compound": "Nc1ncnc2c1ncn2[C@@H]1O[C@H](COP(=O)(O)OP(=O)(O)OP(=O)(O)O)[C@@H](O)[C@H]1O", "target": "P2X purinoceptor 3 (P2rx3, Rattus norvegicus, UniProt P49654)", "assay": "ion current, agonist, patch clamp", "quantity": "EC50", "result": "0.271 µM"}
{"Compound": "C[C@]12CCC(=O)C=C1CC[C@@H]1[C@@H]2[C@@H](O)C[C@@]2(C=O)[C@H]1CC[C@]2(O)C(=O)CO", "target": "NR3C2", "assay": "reporter gene, agonist, luciferase", "quantity": "EC50", "result": "0.0196 µM"}
{"Compound": "Cc1nc(Nc2ccc3c(c2)C(C)(C)C(=O)N3)c2ccccc2n1", "target": "PIK3CD", "assay": "enzyme activity, inhibitor, ADP detection", "quantity": "IC50", "result": "> 1 µM"}
{"Compound": "Cc1noc(C)c1Cc1ccc(C(=O)N2CCc3c(nc4cc(-c5ccccc5)[nH]n4c3=O)C2)o1", "target": "COQ8A", "assay": "ligand displacement, TR-FRET", "quantity": "IC50", "result": "0.49 µM"}
{"Compound": "Cc1nc(Nc2ccc3c(c2)CC(=O)N3)c2ccccc2n1", "target": "PIK3CD", "assay": "enzyme activity, inhibitor, ADP detection", "quantity": "IC50", "result": "0.397 µM"}
{"Compound": "C[C@]12CCC(=O)C=C1CC[C@@H]1[C@@H]2[C@@H](O)C[C@]2(CO)[C@@H](C(=O)CO)CC[C@@H]12", "target": "NR3C2", "assay": "reporter gene, agonist, luciferase", "quantity": "EC50", "result": "0.056 µM"}
{"Compound": "CC1(C)CCC(CN2CCN(c3ccc(C(=O)NS(=O)(=O)c4ccc(NCC5CCOCC5)c([N+](=O)[O-])c4)c(Oc4cnc5[nH]ccc5c4)c3)CC2)=C(c2ccc(Cl)cc2)C1", "target": "COQ8A", "assay": "ligand displacement, TR-FRET", "quantity": "IC50", "result": "6.11 µM"}
{"Compound": "COc1ccccc1C1CCN(c2nc(C3(C)CCCC3)nc3ccc(N(C)CCO)cc23)CC1", "target": "NTSR1", "assay": "β-arrestin recruitment, agonist", "quantity": "EC50", "result": "40.2 µM"}
{"Compound": "NC(=O)c1ncc(N2CCCCC2)nc1Nc1ccc(C2CCN(C[C@H]3CCN(c4ccc5c(c4)C(=O)N(C4CCC(=O)NC4=O)C5=O)C3)CC2)cc1 (stereo partly shown)", "target": "Tyrosine-protein kinase BTK (BTK, Homo sapiens, UniProt Q06187, L528W)", "assay": "binding, SPR", "quantity": "Kd", "result": "0.088 µM"}
{"Compound": "COc1cc2ncnc(Nc3ccc4c(c3)/C(=C/c3cccc(Cl)c3)C(=O)N4C)c2cc1OC", "target": "PIK3CD", "assay": "enzyme activity, inhibitor, ADP detection", "quantity": "IC50", "result": "0.628 µM"}
